Measured values from different studies.
Compare with care: the assays were run in different laboratories. In brackets after ≈: the same amount, converted by molar mass.

With Nc1ncnc2c([C@@H]3N[C@H](CO)[C@@H](O)[C@H]3O)c[nH]c12 the inhibition was 9.8% (Japanese encephalitis virus; viral replication, inhibitor; Vero 76; 9.5 µM).
COC1=C2C[C@@H](C)C[C@H](OC)[C@H](O)[C@@H](C)/C=C(\C)[C@H](OC(N)=O)[C@@H](OC)/C=C\C=C(/C)C(=O)NC(=CC1=O)C2=O gave an IC50 of 8.71 µM (Human coronavirus 229E; viral replication; Calu-3).
For CCCCCCCC/C=C\CCCCCCCCNC(=O)CP(=O)(O)O, the MIC was 50 µg/mL (≈ 128 µM) (Enterococcus faecalis; microbial growth; ATCC33186).
For O=c1cc(OCCCOc2ccnc(SCc3ccc(F)cc3)n2)c2cc(F)ccc2o1, the inhibition was 34.9% (Human coronavirus 229E; cytopathic effect; A549; 6.25 µM).
CCCCCC/C=C\CCCCCCCCCC(=O)NP(=O)(O)O has an MIC of 200 µg/mL (≈ 553 µM) (Enterococcus faecalis; microbial growth; ATCC33186).
The IC50 of O=C(Cc1ccc2ccccc2c1)N[C@@H](Cc1ccccc1)C(=O)N[C@@H](Cc1ccccc1)C(=O)N[C@H](Cc1ccc(OP(=O)(O)O)cc1)C(=O)O is reported as 428 µM (HeLa; cell growth or viability, MTT; 48 h).
With CCOC(=O)C1=C[C@@H](OC(CC)CC)[C@H](NC(C)=O)[C@@H](N)C1 the inhibition was 72.8% (Human coronavirus 229E; cytopathic effect; A549; 50 µM).
The viability of CC1(C)C=Cc2cc(/C=C/C(=O)Nc3ccccc3)ccc2O1 is reported as 73% (rat Primary cortical neuron; cell growth or viability, MTT; 1 µM, 12 h).
O=C(CCCCC1CCCCC1)NP(=O)(O)O gave an MIC of greater than 200 µg/mL (Enterococcus faecalis; microbial growth; ATCC33186).
Cc1cccc(CSc2nccc(OCCOc3cc(=O)oc4ccccc34)n2)c1 gave an inhibition of 58.1% (Human coronavirus 229E; cytopathic effect; A549; 25 µM).
For NC(=O)c1ncn([C@@H]2O[C@H](CO)[C@@H](O)[C@H]2O)n1, the IC50 was 25.1 µM (Human coronavirus 229E; viral replication; Huh7.5).
The MIC of CCCCCCCCCCCCCCCC(=O)NP(=O)(O)O is reported as 200 µg/mL (≈ 596 µM) (Enterococcus faecalis; microbial growth; ATCC33186).
The IC50 of CC(C)[C@H](NC(=O)[C@H](CCCNC(=N)N)NC(=O)N[C@@H](Cc1ccccc1)C(=O)O)C(=O)N[C@H](C=O)CCCNC(=N)N is reported as 1.57 µM (Human coronavirus 229E; viral replication; Huh7.5).
For COc1cccc(NC(=O)/C=C/c2ccc3c(c2)C=CC(C)(C)O3)c1, the viability was 87% (rat Primary cortical neuron; cell growth or viability, MTT; 1 µM, 12 h).
The MIC of CCCC(=O)CP(=O)(O)O is reported as greater than 200 µg/mL (Enterococcus faecalis; microbial growth; ATCC33186).
COc1ccccc1NC(=O)/C=C/c1ccc2c(c1)C=CC(C)(C)O2 has a viability of 83% (rat Primary cortical neuron; cell growth or viability, MTT; 1 µM, 12 h).
With COc1c(C)c2c(c(O)c1C/C=C(\C)CCC(=O)O)C(=O)OC2 the IC50 was 2.11 µM (Human coronavirus 229E; viral replication; Calu-3).
